TNAP inh hi DEA: blocks human TNAP under high phosphate acceptor concentration | purified TNAP, CDP-star luminescence, 1 M DEA | inhibition, % at 20 µM | actives 0.03% (n = 200,000);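 active means over 50% inhibition of tissue-nonspecific alkaline phosphatase at 20 µM in the single-dose screen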;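 further: plate controls were DMSO wells for no effect and EDTA-quenched wells as full inhibition for full effect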
Target sequence (P05186 whole entry, looked up): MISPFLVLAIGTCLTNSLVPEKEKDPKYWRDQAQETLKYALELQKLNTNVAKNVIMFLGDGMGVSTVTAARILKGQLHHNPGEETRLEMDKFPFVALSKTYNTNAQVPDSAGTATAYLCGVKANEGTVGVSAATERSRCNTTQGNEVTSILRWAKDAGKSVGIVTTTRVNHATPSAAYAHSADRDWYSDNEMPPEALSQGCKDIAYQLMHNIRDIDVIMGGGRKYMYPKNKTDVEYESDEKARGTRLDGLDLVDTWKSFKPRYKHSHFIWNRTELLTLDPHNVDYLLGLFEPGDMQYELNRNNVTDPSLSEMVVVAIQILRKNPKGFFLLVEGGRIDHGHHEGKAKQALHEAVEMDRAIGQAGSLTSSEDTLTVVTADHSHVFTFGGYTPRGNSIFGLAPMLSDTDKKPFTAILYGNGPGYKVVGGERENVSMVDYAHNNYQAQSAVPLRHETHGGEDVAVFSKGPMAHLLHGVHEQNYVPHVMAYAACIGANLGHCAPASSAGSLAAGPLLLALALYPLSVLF
Yeast lifespan up: yeast lifespan extension; S. cerevisiae growth with nicotinamide, OD615; deaD strain in restrictive glucose medium; inhibition of the nicotinamide effect, % at 10 µM; actives 0.68% (n = 130,000);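 active means inhibition above a set limit, placed 3 SD over the median of all compounds, cut at about 26% in these data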;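 further: 0% = nicotinamide-treated wells and 100% = cells grown without nicotinamide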
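Material: Modified budding yeast, DeaD strain | Medium: Restrictive glucose medium | Probe or stimulus: 1.5 mM nicotinamide | Dosing: Single dose 10 µM compound, 0.25% DMSO | Times: 48 h at 30 °C | Technique: OD615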
Yeast growth inh: chemicals that inhibit yeast BB579 growth in restrictive medium (lifespan-shortening candidates). S. cerevisiae BB579 growth, OD615, 48 h. inhibition, % at 10 µM. actives 0.51% (n = 140,000). AID 804;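 active means inhibition above a set limit, 3 SD over the mean compound inhibition, cut at about 44% in these data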
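Assay system – yeast BB579 (DeaD) · Dosing – single compound dose of 10 µM, 0.25% DMSO final · Detection – OD615 turbidity measurement · Buffer or medium – CSMM-D restrictive synthetic medium containing dextrose (glucose) · Benchmarks – positive control amphotericin B 10 µg/mL · Incubation – 48 h exposure, 30 °C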
TNAP act hiacc: TNAP (human) activation, high acceptor; P05186; purified TNAP, CDP-star luminescence, 1 M DEA, 30 min; hits give high values; 0 = EDTA background, 1 = DMSO-only activity; activation factor at 20 µM; 200,000 tested, under 10 active; AID 1136;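 active means activation factor at least 2 at 20 µM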
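Control set: EDTA negative control, DMSO positive control / Assay system: human TNAP / Quantity: TNAP 1/800 final / Evaluation: TNAP activation factor scaled between EDTA and DMSO control wells / Measured by: luminescent substrate turnover signal / Compound dosing: one dose, 20 µM / Times: 30 min enzyme reaction at room temperature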
RAM inhibit: inhibitors of the yeast RAM network; S. cerevisiae dse1pr::URA3 reporter, 5-FOA growth OD615, 2 d; analog-sensitive cbk1-as2 kinase mutant strain; inhibition, % at 50 µM; actives 1.8% (n = 190,000); AID 868;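 active means inhibition above a set limit, 3 SD over mean compound inhibition, cut at about 8.4% in these data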;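 further: 0% = DMSO-only wells with no growth and 100% = 10 µM 1-NA-PP1 full growth; inhibition rescues growth on 5-FOA so higher OD means more RAM inhibition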
TNAP inh noacc: TNAP (human) inhibition, acceptor-free conditions; inhibition, % at 20 µM; P05186; purified TNAP, CDP-star luminescence, 30 min; actives 0.26% (n = 200,000); AID 1012;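 active means tissue-nonspecific alkaline phosphatase inhibition above about 50% at 20 µM in the single-dose screen, limit read from the data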;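 further: 0% = DMSO negative control and 100% = EDTA positive control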
* marks the source's active call; other numbers are inactive results; . = no result shown. Rows were chosen to be rich in hits. Some 2.8% of all compounds tested hit in one or more screens of this group.

SMILES | TNAP inh hi DEA | Yeast lifespan up | Yeast growth inh | TNAP act hiacc | RAM inhibit | TNAP inh noacc
CCC(=O)c1ccc(OC(=O)N(C)c2ccccc2)cc1 | -5 | . | . | 1 | 0 | -9
COc1ccc(Cn2c(O)c(/C=N/NC(=O)c3ccccc3)c(=O)[nH]c2=O)cc1 | 0 | -3 | -15 | 1 | 3 | 71*
CCN1C(=O)/C(=C/c2ccc(N(CC)CC)cc2OC)C(=O)NC1=S | 4 | . | . | 1 | 8 | 26
Oc1cc2c(cc1O)[C@H]1c3ccccc3CN[C@@H]1CC2 | 7 | . | . | 0.9 | . | 92*
Oc1c(Br)cc(Br)cc1Oc1ccc(Br)cc1Br | -7 | -5 | 83* | 1.1 | 7 | -5
CCOC(=O)C1CCCN(c2ccc([N+](=O)[O-])c3nonc23)C1 (stereo not given) | 45 | . | . | 0.6 | -1 | 34
O=C(N/N=C/c1c(O)n(CCc2ccc(F)cc2)c(=O)[nH]c1=O)c1ccncc1 | -5 | . | . | 1.1 | 8.6* | 27
CCOC(=O)C(O)(c1ccc(NC(=S)NC(=O)c2ccc(Cl)cc2Cl)c(C)c1)C(F)(F)F (stereo not given) | 11 | 18 | -22 | 0.9 | 8 | 0
Cc1c(C(c2ccc(Br)cc2)c2c(O)c3ccccc3oc2=O)c(=O)n(-c2ccccc2)n1C (stereo not given) | -2 | . | . | 1 | 10* | -8
Cc1ccc(N(C)C(=O)Oc2ccc(C(=O)c3ccc(Cl)cc3)cc2)cc1 | -4 | 82* | -18 | 1 | 4 | -26
O=C1C=Cc2ccccc2C1=O | 3 | 31* | -32 | 1 | -1 | -2
Brc1ccc(C2N3CCCN23)cc1 (stereo not given) | -1 | 2 | -23 | 1 | 1 | -13
CN(C)C=C1C(=O)N(C2CCCCC2)C(=O)N(C2CCCCC2)C1=O | -6 | 39* | -33 | 1.1 | 1 | -3
O=C(c1ccccc1F)c1cn(Cc2ccccc2)c2ccccc12 | -4 | -10 | -30 | 1 | 11* | -10
Cc1ccc(CN2CCCC(C(=O)c3sccc3C)C2)o1 (stereo not given) | -6 | . | . | 1.1 | 1 | -12
O=C1/C(=C\c2ccc([N+](=O)[O-])cc2)N2CCC1CC2 | -5 | 35* | -41 | 1.1 | 1 | -9
COc1ccc2c(c1)c(C(=O)CN1CCC3(CC1)OCCO3)c(C)n2Cc1ccccc1 | -5 | -5 | 15 | 1 | 1 | -14
Cc1ncc(CN2CCCC(C(=O)c3ccc(C(C)(C)C)cc3)C2)s1 (stereo not given) | -5 | . | . | 1 | 0 | -8
CN1CCC2(CC1)C(C#N)=C(N)NC(S)=C2C#N | 1 | 40* | -13 | 1 | 3 | -93
COC(=O)C(O)(c1ccc(NC(=S)NC(=O)c2ccc(Cl)cc2Cl)c(C)c1)C(F)(F)F (stereo not given) | -4 | 0 | 23 | 1 | 9.3* | 5
O=C(N/N=C/c1c(O)n(CCc2ccccc2)c(=O)[nH]c1=O)c1ccncc1 | -6 | 1 | -39 | 1.1 | 4 | 33
Cc1ccc(/C=C2\C(=O)NC(=S)N(c3ccccc3F)C2=O)s1 | 4 | 41* | 55* | 1 | 1 | 33
CN1C(=O)C(=Cc2ccc(SC3CCCCC3)o2)C(=O)N(C)C1=O | 4 | . | . | 1 | 4 | 14
CCCCn1c(=O)c(C(=O)Nc2cnccn2)c(O)c2ccccc21 | -2 | 80* | -36 | 1 | -1 | -5
C=CCn1c(O)c(N=Nc2c(C)n(C)n(-c3ccccc3)c2=O)c(=O)[nH]c1=S | 20 | 0 | -7 | 0.8 | 7 | 12
O=c1[nH]c2ccccc2n1CCCN1CCC(n2c(=O)[nH]c3cc(Cl)ccc32)CC1 | 10 | 6 | -1 | 0.9 | 1 | 70*
Cc1cc(C)cc(N2C(=O)NC(=O)/C(=C\c3cccn3-c3ccccc3)C2=O)c1 | 6 | 25 | -56 | 0.9 | 9.8* | -5
Cc1cc(C)cc(N2C(=O)NC(=O)/C(=C\c3cccn3-c3ccc(Cl)cc3)C2=O)c1 | -4 | -2 | -33 | 1 | 5 | -4

Screening results deposited in PubChem by several laboratories.
